Assay results from different studies.
Compare with care: the assays were run in different laboratories.

Compound	system	conditions	AUC
CS(=O)(=O)CCC#N	human, plasma	oral, 1000 mg, multiple doses, once daily	723000 ng·h/mL
COc1cc(C(=O)NC2CCN(C)CC2)c(F)cc1Nc1ncc(C(F)(F)F)c(Oc2cccc3c2C(=O)N(C)C3)n1	human, plasma	oral, 200 mg, multiple doses, once daily, steady state, patients	43.7 µM·h
COc1cc(C(=O)NC2CCN(C)CC2)c(F)cc1Nc1ncc(C(F)(F)F)c(Oc2cccc3c2C(=O)N(C)C3)n1	human, plasma	oral, 100 mg, multiple doses, once daily, steady state, patients	16.3 µM·h
NS(=O)(=O)NCCNc1nonc1C(=NO)Nc1ccc(F)c(Br)c1	human, plasma	oral, 50 mg, multiple doses, once daily, steady state, patients	1.58 µM·h
CC(C)(C)OC[C@@H]1C(=O)NCCN1C(=O)C[C@H](N)Cc1cc(F)c(F)cc1F	male human, plasma	oral, 5 mg, multiple doses, steady state	91.4 ng·h/mL
CS(=O)(=O)CCNCc1ccc(-c2ccc3ncnc(Nc4ccc(OCc5cccc(F)c5)c(Cl)c4)c3c2)o1	human, serum	oral, 1250 mg, single dose, fed	27300 ng·h/mL
COc1ccc(Oc2cc(N(C)CCOc3ccc(CC4SC(=O)NC4=O)cc3)ncn2)cc1 (stereo not shown)	male human, plasma	oral, 0.5 mg, multiple doses, once daily, steady state	333 ng·h/mL
Cc1ccc(C(=O)N(CCCN)[C@@H](c2oc3cc(Cl)ccc3c(=O)c2Cc2ccccc2)C(C)C)cc1	human, plasma	intravenous, 2 mg/m², single dose, patients, infusion	2520 ng·h/mL
Cn1c(=O)oc2ccc(-c3ccc(C[C@@H](C#N)NC(=O)[C@@H]4CNCCCO4)cc3)cc21	male human, plasma	oral, 5 mg, single dose, healthy volunteers	0.915 µM·h
C[C@@H](c1ccc2nccn2c1)n1nnc2ncc(-c3cnn(C)c3)nc21	human, plasma	oral, 600 mg	12800 ng·h/mL
